According to ChEMBL document CHEMBL3244116, “New antiarrhythmic agents. 2. Amide alkyl alpha-amino xylidides” (J Med Chem, 1979):

Assays:
Mus musculus [1] = experiment: Toxicity in Swiss albino mouse assessed as ataxia at 100 mg/kg, sc measured up to 20 mins; assay type: organism-based; set-up: dose 100 mg/kg, route subcutaneous; conditions: in vivo
Procedure, shortened: (§1)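 Mice were given test agents subcutaneously, 100 mg/kg in preliminary runs, and were then challenged with chloroform to induce ventricular fibrillation (a modification of Lawson's method). Protection is expressed as the percent of challenged animals that survived the challenge. In the same animals, ataxia, convulsions, loss of righting reflex and death were scored as the percent of treated animals.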

Mus musculus [2] = experiment: Toxicity in Swiss albino mouse assessed as loss of righting reflex at 100 mg/kg, sc measured up to 20 mins; assay type: organism-based; set-up: dose 100 mg/kg, route subcutaneous; conditions: in vivo; procedure, shortened: as §1
Mus musculus [3] = experiment: Ratio of lidocaine ED50 to compound ED50 for antiarrhythmic activity sc dosed Swiss albino mouse assessed as protection against chloroform-induced ventricular fibrillation; assay type: functional, Heart
Procedure, shortened: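 Each ED50 against chloroform-induced ventricular fibrillation in subcutaneously dosed mice came from at least three doses. Potency was calculated relative to lidocaine on a molar basis.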

Mus musculus [4] = experiment: Antiarrhythmic activity in sc dosed Swiss albino mouse assessed as protection against chloroform-induced ventricular fibrillation; assay type: functional; conditions: Heart; procedure, shortened: as §1
[5] = Toxicity in Swiss albino mouse assessed as death at 100 mg/kg, sc measured up to 20 mins; assay type: organism-based; set-up: dose 100 mg/kg, route subcutaneous; conditions: in vivo, read-out: Activity
Procedure, shortened: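 Mice given 100 mg/kg subcutaneously in preliminary screening, then later challenged with chloroform to induce ventricular fibrillation. CNS signs were recorded in the same animals. Value is the percent of treated animals that died.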

Mus musculus [6] = experiment: Toxicity in Swiss albino mouse assessed as convulsion at 100 mg/kg, sc measured up to 20 mins; assay type: organism-based; set-up: dose 100 mg/kg, route subcutaneous; conditions: in vivo; procedure, shortened: as §1
Mus musculus [7] = experiment: Antiarrhythmic activity in Swiss albino mouse assessed as protection against chloroform-induced fibrillation at 100 mg/kg, sc treated 20 mins before chloroform challenge; assay type: functional, Heart; conditions: route subcutaneous; procedure, shortened: as §1
Canis familiaris [8] = experiment: Antiarrhythmic activity in iv dosed left anterior descending coronary artery ligated myocardial infarction dog model assessed as dose required to reduction in ventricular ectopic beats to <= 5% at infusion rate 0.5 mg/kg/min; assay type: functional, Canis lupus familiaris, Heart
Procedure, shortened: (§2)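 Test agents were infused intravenously into dogs with coronary artery ligation-induced myocardial infarction and ventricular arrhythmias. In some runs, infusion stopped at clearing or at convulsion. In others, it continued until clearing. Ectopic beats, CNS signs (convulsions, opisthotonus, clonic spasms), respiratory arrest and mean arterial blood pressure were recorded, and doses are given in mmol/kg. Values are means±SD of 5–14 experiments or the mean of 8.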

Canis familiaris [9] = experiment: Antiarrhythmic activity in left anterior descending coronary artery ligated myocardial infarction dog model assessed as clearing value as reduction in ventricular ectopic beat rate per min at infusion rate 0.5 mg/kg/min, iv treated until arrhythmia cleared; assay type: functional, Canis lupus familiaris, Heart; procedure, shortened: as §2
Canis familiaris [10] = experiment: Antiarrhythmic activity in left anterior descending coronary artery ligated myocardial infarction dog model assessed as mean arterial blood pressure at infusion rate 0.5 mg/kg/min, iv; assay type: functional, Canis lupus familiaris; procedure, shortened: as §2
Canis familiaris [11] = experiment: Toxicity in left anterior descending coronary artery ligated myocardial infarction dog model assessed as dose required to cause convulsion at infusion rate at 0.5 mg/kg/min; assay type: organism-based, Canis lupus familiaris; conditions: in vivo; procedure, shortened: as §2
Canis familiaris [12] = experiment: Antiarrhythmic activity in left anterior descending coronary artery ligated myocardial infarction dog model assessed as clearing value as reduction in ventricular ectopic beats to <= 5% for 5 mins at infusion rate 0.5 mg/kg/min, iv treated until arrhythmia cleared; assay type: functional, Canis lupus familiaris, Heart; set-up: scale not given: the % may be the effect or the level left; procedure, shortened: as §2
Canis familiaris [13] = experiment: Toxicity in iv dosed left anterior descending coronary artery ligated myocardial infarction dog model assessed as dose required to cause convulsion after infusion off; assay type: organism-based, Canis lupus familiaris; conditions: in vivo; procedure, shortened: as §2
Canis familiaris [14] = experiment: Toxicity in left anterior descending coronary artery ligated myocardial infarction dog model assessed as dose required to cause convulsion at infusion rate at 0.66 mg/kg/min; assay type: organism-based, Canis lupus familiaris; conditions: in vivo; procedure, shortened: as §2

CCCCOc1cc(C)c(N(C)C(=O)CN)c(C)c1.O=C(O)C(=O)O
Activity (Mus musculus [1]): 0%
Activity (Mus musculus [2]): 0%
Ratio ED50 (Mus musculus [3]): 1
ED50 (Mus musculus [4]): 270 µmol/kg
mortality at 20 min [5]: 0%
Activity (Mus musculus [6]): 0%
Activity (Mus musculus [7]): 100%

CCN(CC)CC(=O)Nc1c(C)cccc1C [LIDOCAINE]
Activity (Mus musculus [1]): 100%
Activity (Mus musculus [2]): 100%
Activity (Canis familiaris [8]): 0.21 mmol/kg
Ratio ED50 (Mus musculus [3]): 1
ED50 (Mus musculus [4]): 260 µmol/kg
Activity (Canis familiaris [9]): 133 bpm
Activity (Canis familiaris [10]): 101 mmHg
Activity (Canis familiaris [11]): 0.27 mmol/kg
mortality at 20 min [5]: 0%
Activity (Canis familiaris [12]): 4%
Activity (Mus musculus [6]): 100%
Activity (Mus musculus [7]): 100%

CCCOc1cc(C)c(N(C)C(=O)CN)c(C)c1.O=C(O)C(=O)O
Activity (Mus musculus [1]): 20%
Activity (Mus musculus [2]): 0%
Ratio ED50 (Mus musculus [3]): 0.8
ED50 (Mus musculus [4]): 340 µmol/kg
mortality at 20 min [5]: 0%
Activity (Mus musculus [6]): 0%
Activity (Mus musculus [7]): 70%

Cc1cccc(C)c1NC(=O)C(C)N (stereo not drawn) [TOCAINIDE]
Activity (Mus musculus [1]): 10%
Activity (Mus musculus [2]): 0%
Activity (Canis familiaris [8]): 0.32 mmol/kg
Ratio ED50 (Mus musculus [3]): 0.2
ED50 (Mus musculus [4]): 1300 µmol/kg
Activity (Canis familiaris [9]): 148 bpm
Activity (Canis familiaris [10]): 108 mmHg
Activity (Canis familiaris [11]): 0.3 mmol/kg
mortality at 20 min [5]: 0%
Activity (Canis familiaris [12]): 2%
Activity (Mus musculus [6]): 0%
Activity (Mus musculus [7]): 20%

CCC(N)C(=O)N(CC)c1c(C)cccc1C.Cl (stereo not drawn)
Activity (Mus musculus [1]): 100%
Activity (Mus musculus [2]): 0%
mortality at 20 min [5]: 30%
Activity (Mus musculus [6]): 100%
Activity (Mus musculus [7]): 100%

Cc1cccc(C)c1NC(=O)CN [GLYCINEXYLIDIDE]
Activity (Mus musculus [1]): 0%
Activity (Mus musculus [2]): 0%
Ratio ED50 (Mus musculus [3]): 0.3
ED50 (Mus musculus [4]): 900 µmol/kg
mortality at 20 min [5]: 0%
Activity (Mus musculus [6]): 0%
Activity (Mus musculus [7]): 10%

CCCOc1cc(C)c(N(CC)C(=O)CN)c(C)c1.O=C(O)C(=O)O
Activity (Mus musculus [1]): 0%
Activity (Mus musculus [2]): 0%
Activity (Canis familiaris [8]): 0.09 mmol/kg
Ratio ED50 (Mus musculus [3]): 1.6
ED50 (Mus musculus [4]): 160 µmol/kg
Activity (Canis familiaris [13]): 0.16 mmol/kg
Activity (Canis familiaris [14]): 0.13 mmol/kg
Activity (Canis familiaris [9]): 168 bpm
Activity (Canis familiaris [10]): 90 mmHg
mortality at 20 min [5]: 0%
Activity (Canis familiaris [12]): 1%
Activity (Mus musculus [6]): 0%
Activity (Mus musculus [7]): 100%
